Rows were chosen to be rich in hits. Some 4.1% of all compounds tested hit in one or more screens of this group.
ROMK primary – modulates human ROMK potassium channel activity; P48048; Tet-inducible ROMK, thallium flux fluorescence; actives lie on both sides; B-score at 10 µM; 2% of 130,000 active;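 active = signal ratio slope over the read window, or its plate-corrected B-score, at least 3 SD from the plate mean, either direction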;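 note: B-score of the F/F0 ratio slope over 7 to 12 s after thallium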
Target sequence (P48048 whole entry, looked up): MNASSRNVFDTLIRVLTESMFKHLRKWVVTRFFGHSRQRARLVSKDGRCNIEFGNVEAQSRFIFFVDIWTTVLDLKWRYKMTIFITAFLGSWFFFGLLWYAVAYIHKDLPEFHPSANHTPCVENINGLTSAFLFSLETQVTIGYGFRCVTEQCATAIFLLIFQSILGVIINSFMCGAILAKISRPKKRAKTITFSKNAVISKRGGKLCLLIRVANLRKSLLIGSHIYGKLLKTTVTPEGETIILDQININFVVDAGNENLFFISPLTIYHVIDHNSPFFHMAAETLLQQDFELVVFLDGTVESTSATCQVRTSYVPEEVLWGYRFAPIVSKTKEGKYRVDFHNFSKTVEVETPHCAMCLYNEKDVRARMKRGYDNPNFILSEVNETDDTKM
Redox H2O2 prof – compounds producing H2O2 with reducing agent – biochemical, NIH compound library profiling, artefact control for MLSCN library redox annotation, primary screen; DTT-dependent redox cycling H2O2, phenol red/HRP absorbance; 100% = 100 µM peroxide control, 0% = buffer; activation, % at 10 µM; 0.03% of 200,000 active; AID 878;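 active = activation of at least 50% relative to the plate's high and low controls in the primary single-dose screen; inactive = activation below 50%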;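 note: compound incubated with DTT at 0.8 mM final as the reducing agent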
Autophagy mod – modulators of autophagy. MEF GFP-LC3 puncta imaging; test concentration mostly 10 µM. calls only at 10 µM (by protocol). 0.98% of 190,000 active;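 active = percentage of spot-positive cells more than 3 SD above its plate mean, without a fluorescence outlier flag or 80% toxicity; inconclusive = no clear call, values can overlap the other calls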;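 note: spot-positive cell cutoff set from DMSO-treated cells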
Cl transport mod – KCC2 (human) Cl- transport modulation. KCC2 cells, thallium flux FluoZin-2 fluorescence. B-score of Tl+ flux slope (higher = more flux/activation; lower = inhibition) at 10 µM. 2.2% of 190,000 active. AID 1456;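 active = thallium flux slope and its plate-corrected score both differing from the plate sample mean at a set confidence after two filtering rounds, in either direction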;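 note: slope of fluorescence scaled to starting intensity during 10 to 20 s after thallium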
Dynein cargo inh – dynein cargo transport inhibition; 3617.4 mouse cells, GR-EGFP nuclear translocation imaging; test concentration mostly 20 µM; stimulated with dexamethasone, 1 µM; active compounds read low; z-score, hits read low; 0.47% of 220,000 active;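 active = plate z-score of nuclear minus cytoplasmic receptor signal below a set negative limit, without overly bright fluorescence or cell loss, cut at about -3.5 in these data, passing the limit was not always enough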;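 note: z-score of nuclear minus cytoplasmic ring GR-EGFP intensity difference per well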
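Schedule: 48 h induction, then 1 h compound, then 30 min agonist, 37 °C. Buffer or medium: tetracycline-free induction medium containing charcoal-stripped FBS. Reagent: 1.0 µM final dexamethasone stimulus. Evaluation: nuclear versus cytoplasmic GR-EGFP signal, averaged per well. Signal: high-content fluorescence imaging after fixation.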
KCC2 sec1 – KCC2 (human) modulation, secondary assay. shares compounds with Cl transport mod. HEK293-KCC2, thallium flux, FluoZin2 fluorescence; active compounds read high. normalised thallium flux (F/F0 slope) at 10 µM. 15% of 3,700 active;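 active = thallium flux slope above the same plate's solvent-only control mean plus 3 SD; inconclusive = the two replicate wells disagree; inactive = no significant difference from solvent-only control wells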
KCC2 bumet counter – thallium flux despite bumetanide block in KCC2 cells, secondary assay 3; shares compounds with Cl transport mod; HEK293-KCC2 + bumetanide/ouabain, thallium flux FluoZin2; active compounds read high; normalized thallium flux at 10 µM; 49% of 3,700 active; AID 1714;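 active = thallium entry rate above the same plate's blocked-transporter control wells by more than 3 SD; inconclusive = the two repeat wells disagree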;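 note: raw slope of fluorescence over initial fluorescence between 10 and 20 s after thallium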
KCC2 secondary2 – confirmation of human KCC2 transport modulators. AID 1715. shares compounds with Cl transport mod. HEK293-KCC2, thallium flux FluoZin2 fluorescence; actives lie on both sides; F/F0 rise rate, 10–20 s post-thallium. normalized thallium flux at 10 µM. 23% of 3,700 active;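 active = thallium flux slope more than 3 SD above or below the plate's solvent-only control mean, mostly below; inconclusive = the two repeat wells disagreed; inactive = no significant shift from solvent-only controls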;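 note: raw slope with 0.1% DMSO as baseline and bumetanide as block control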
HEK counter1 – acts in parental HEK cells, KCC2 counter-screen; thallium flux rate (normalised fluorescence) at 10 µM; 46% of 3,700 active; shares compounds with Cl transport mod; HEK293 parental cells, thallium flux FluoZin2, ouabain; baseline-ratio fluorescence slope, 10–20 s after thallium;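 active = thallium flux rate significantly above the same plate's solvent-only control wells, beyond their mean plus 3 SD; inconclusive = the two replicate wells gave conflicting results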
KCC2 ouabain – KCC2 (human) modulation, ouabain retest. shares compounds with Cl transport mod. HEK293-KCC2, thallium flux FluoZin2 fluorescence; bidirectional: low = inhibitor, high = activator. raw Tl+ flux slope (below DMSO = inhibition, above = activation) at 10 µM. 48% of 3,700 active;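 active = thallium flux slope beyond 3 SD from same-plate DMSO control mean in most replicates, usually higher, sometimes lower; inconclusive = repeat tests gave conflicting results; inactive = no significant difference from controls in most replicates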;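 note: slope of initial-normalized fluorescence between seconds 10 and 20 after thallium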
HEK293 Tl flux2 – acts in parental HEK cells, second KCC2 counter-screen; thallium flux slope at 10 µM; 33% of 3,700 active; shares compounds with Cl transport mod; AID 1718; HEK293 parental, thallium flux FluoZin-2 fluorescence slope;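 active = thallium flux slope above the same plate's solvent-control mean plus 3 SD in both duplicate wells; inconclusive = duplicate wells that disagreed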;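 note: run without ouabain in cells lacking the KCC2 cotransporter; slope of fluorescence scaled to its starting value between 10 and 20 s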
Numbers without * were called inactive; i = inactive; ? = inconclusive; nt = not tested or not shown.

SMILES | ROMK primary | Redox H2O2 prof | Autophagy mod | Cl transport mod | Dynein cargo inh | KCC2 sec1 | KCC2 bumet counter | KCC2 secondary2 | HEK counter1 | KCC2 ouabain | HEK293 Tl flux2
NC(=O)SCC(=O)Nc1ccc(Cl)c(Cl)c1 | -2.9 | 4 | i | nt | -0.41 | 0.0073 | 0.013* | 0.026* | 0.01* | 0.019 | ?
Cc1ccc(C)c(N2CCN(c3ccc(N4C(=O)COCC4=O)cc3[N+](=O)[O-])CC2)c1 | 0.4 | 0 | i | -0.44 | -0.77 | nt | nt | nt | nt | nt | nt
CCN(CC)C(=S)NC(=O)C12CC3CC(CC(C3)C1)C2 | 0.089 | -1 | i | 20* | -0.88 | 0.0059 | 0.055* | 0.042* | 0.028* | 0.043* | 0.034*
O=C(O)/C(=C\c1ccc(-c2ccc(F)cc2)o1)c1ccccc1 | 1.6 | 0 | i | -7* | -0.72 | 0.0073 | 0.008* | 0.031 | 0.0074 | 0.016* | 0.01
Cc1csc(NC(=O)CSc2ccc(-c3ccccn3)nn2)n1 | -1.4 | 0 | i | -4.9* | 0.78 | 0.017 | 0.0048 | 0.023* | ? | 0.012* | 0.0099
c1ccc2ncc(-n3cnnn3)cc2c1 | 0.013 | 2 | i | 3* | -0.0015 | 0.01 | 0.0066 | 0.036 | 0.0083 | 0.022 | 0.01
CC(C)n1c(=S)[nH]c2cc(Cl)ccc21 | 1.2 | nt | nt | 28* | -0.00031 | 0.016* | 0.09* | 0.04 | 0.03* | 0.039* | 0.015*
C/C(N)=C(/C#N)C(=O)CSc1nc2cc(Cl)ccc2c(=O)n1Cc1ccco1 | -0.38 | 9 | i | nt | -0.088 | nt | nt | nt | nt | nt | nt
COc1ccccc1C(=O)Nc1ccc(-c2nnn(CC(=O)NCc3ccco3)n2)cc1 | nt | nt | nt | 1.2 | -0.85 | nt | nt | nt | nt | nt | nt
Cc1cc2nc3c(nc2cc1C)C(O)=C3O | nt | nt | nt | 1 | -0.89 | nt | nt | nt | nt | nt | nt
Cc1ccc(Nc2nc(=O)c3cccnc3s2)c(Br)c1 | nt | nt | nt | 29* | -0.71 | 0.0075 | 0.038* | ? | 0.02* | 0.038* | 0.021*
CC(=O)CSc1ncnc2sc3c(c12)CCC3 | -1.3 | -2 | i | 7.1* | -0.036 | 0.019 | 0.024* | 0.033 | 0.014* | 0.022* | 0.017*
CCCCC[C@H](O)/C=C/[C@@H]1[C@@H](CCCCCCC(=O)O)[C@@H](O)C[C@H]1O | nt | 0 | i | -1.5 | -0.22 | nt | nt | nt | nt | nt | nt
CCn1c(-c2csc3c2CCC(C)C3)n[nH]c1=S (stereo unspecified) | nt | 0 | i | 11* | -0.069 | 0.0071 | 0.027* | 0.035 | 0.024* | 0.03* | 0.014*
O=C(C1CCN(Cc2ccc(F)cc2)CC1)N1CCN(C/C=C/c2ccccc2)CC1 | -0.49 | -4 | i | -0.63 | -0.57 | nt | nt | nt | nt | nt | nt
O=C(CSc1ccc(-c2ccccn2)nn1)Nc1nccs1 | 0.58 | -3 | i | -2.7 | -1.2 | nt | nt | nt | nt | nt | nt
O=C(COc1ccccc1F)Nc1cc(S(=O)(=O)N2CCOCC2)ccc1N1CCOCC1 | 0.97 | -1 | i | -0.22 | -0.95 | nt | nt | nt | nt | nt | nt
CCn1c(COc2c(C)cccc2C)nnc1SCC(=O)N1CCN(c2ccccc2)CC1 | nt | -9 | i | -1.5 | 0.15 | nt | nt | nt | nt | nt | nt
O=C(O)c1ccccc1-n1c2ccccc2c2ccccc21 | nt | nt | nt | 0.49 | 0.063 | nt | nt | nt | nt | nt | nt
Cn1cccc1/C=N/N1CCN(Cc2cccc3ccccc23)CC1 | nt | nt | nt | -0.49 | 0.35 | nt | nt | nt | nt | nt | nt
CC(=O)Nc1ccc(S(=O)(=O)Nc2c(C)nn(-c3ccccc3)c2C)cc1 | nt | 2 | i | nt | 0.6 | 0.0067 | 0.0043 | 0.03 | ? | 0.016 | 0.009
Cc1ccc(SCCNC(=O)c2ccc(C)c([N+](=O)[O-])c2)cc1 | nt | 2 | i | nt | -0.62 | nt | nt | nt | nt | nt | nt
O=[N+]([O-])c1ccc(NC(=S)NCCc2ccc(Cl)cc2)cc1 | nt | 10 | i | -5* | 0.013 | 0.017 | 0.0031 | 0.026* | ? | 0.014 | 0.0099
CCOc1ccc(C(C(=O)NC2CCCC2)N(CCCO)C(=O)c2ccc(-c3ccccc3)[nH]2)cc1 (stereo unspecified) | -0.63 | 0 | i | -5.7* | 0.68 | 0.0087 | 0.0053 | ? | 0.0038 | 0.017* | 0.011
CC(=O)Nc1ccc(NC(=O)C(C)OC(=O)C2(c3ccc(Cl)cc3)CCCC2)cc1 (stereo unspecified) | -0.0076 | 0 | i | -0.65 | -0.063 | nt | nt | nt | nt | nt | nt
SMILES | ROMK primary | Redox H2O2 prof | Autophagy mod | Cl transport mod | Dynein cargo inh | KCC2 sec1 | KCC2 bumet counter | KCC2 secondary2 | HEK counter1 | KCC2 ouabain | HEK293 Tl flux2
Cc1c(Cl)cccc1NC(=S)N=Nc1c(O)n(CN2CCOCC2)c2ccccc12 | 0.076 | 0 | i | 48* | 2.6 | 0.016* | 0.052* | 0.032 | 0.038* | 0.056* | 0.013*
O=S(=O)(NC1CCCC1)c1cccc(S(=O)(=O)N2CCC(n3nnc4ccccc43)CC2)c1 | 0.76 | 0 | i | nt | -0.4 | 0.018 | 0.0048 | ? | 0.0067 | 0.013 | 0.01
COc1cc(C)ccc1S(=O)(=O)N1CCCCCC1 | 0.69 | -1 | i | -0.86 | 2.6 | nt | nt | nt | nt | nt | nt
COc1ccc(S(=O)(=O)Nc2ccccc2C(=O)Nc2nc(-c3ccc(F)cc3)cs2)cc1OC | -1.6 | 0 | i | -6.2* | 0.18 | 0.006* | 0.0057 | 0.03 | ? | 0.012* | 0.01
COCCN(CCOC)C(=O)c1ccc(SCc2ccc(C)cc2)c([N+](=O)[O-])c1 | -1.6 | -1 | i | -4.4* | -0.46 | 0.0064 | 0.0055 | 0.029 | 0.0059 | 0.015* | 0.01
O=C(Nc1cccc(-c2nnn(CC(=O)N3CCc4ccccc4C3)n2)c1)C1CCC1 | -0.34 | 0 | i | nt | 0.46 | 0.017 | 0.0043 | ? | ? | 0.014* | 0.01
COCCOC(=O)c1c(C)oc2ccc(NS(=O)(=O)c3ccccc3)cc12 | nt | 0 | i | -0.026 | -1.5 | nt | nt | nt | nt | nt | nt

Bioassay records deposited in PubChem BioAssay by several laboratories.
